Data set [1] concerns proteasome Ch-L catalytic subunit in yeast cell lysate (defective T-L/Ca-L). The experiment in a line: Yeast cell lysate assay, double mutant strain. Conditions: MG132 5 μM, peptide 5 9.25 μM, Fig. 1A green. It counts as biochemical.
The subject of data set [2] is 20S proteasome T-L active site. It counts as biochemical, Saccharomyces cerevisiae. Conditions: 30 μM peptide 5; 100 μM Boc-LRR-amc; purified 20S proteasome, Buffer A, 30 °C; λex 380 nm, λem 460 nm; Fig. 2B.
In data set [3] the test system is proteasome with defective Ch-L subunit in yeast cell lysate. The experiment in a line: Yeast cell lysate assay, defective Ch-L subunit. Conditions: peptide 9.25 μM; ~1 mg protein/mL lysate; λex 600 nm, λem 700 nm; Fig. 1A brown. Format: biochemical. The gist of the method: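 Yeast cells (catalytic Thr→Ala) were harvested in log phase into 50 mM Tris-HCl pH 7.4, 1 mM EDTA, 5 mM MgCl2, drop-frozen in liquid nitrogen, cryolysed by grinding mill, and cleared (14000 rpm, 20 min, 4 °C). Protein was set equal by Bradford. The sensor was added as half the assay volume from a 2× solution, and fluorescence change was followed on a plate reader.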

In data set [4] the test system is 20S proteasome Ca-L active site. It counts as biochemical, Saccharomyces cerevisiae. Conditions: 30 μM peptide 5; 100 μM Z-LLE-βna; purified 20S proteasome, Buffer A, 30 °C; λex 342 nm, λem 425 nm; Fig. 2B.
A short description of data set [5]: Light-driven conversion of caged probe to active probe. It counts as physicochemical. Conditions: 349 nm pulsed UV laser; caged fluorescein derivative as reference (Fig. S-6). In outline: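 Uncaging by 349 nm diode-pumped Q-switched UV laser (5 ns pulses, 1 kHz, […] pulse energy) of the sample in a quartz cuvette. Dose was set by the number of pulses delivered and compared against an […] (CMNB)-fluorescein reference standard.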

Experimental findings from paper PMC2820722 (Journal of the American Chemical Society, 2010) are described below.

Peptide text beside a SMILES is read from it. * marks the point of attachment. Cbz = O=C(OCc1ccccc1)*

Consider `CC(C)C[C@@H](C=O)NC(=O)[C@H](CC(C)C)NC(=O)[C@H](CC(C)C)NC(=O)OCc1ccccc1` [MG132] (Cbz-Leu-Leu-Leu-aldehyde), for which, in data set [1], the “Effect of inhibitor on hydrolytic activity towards peptide 5 in lysate” value was “completely abolishes hydrolytic activity”.
On to “Ac-His-Trp-Ser-Leu-Lys(Fl)-amide [Peptide 5]”, for which, in data set [2], the “Effect of Ch-L substrate on rate of T-L substrate processing” value was “reduces the rate”. Also, the “Fluorescence change of the sensor in lysate with defective Ch-L subunit” value in data set [3] is “barely perceptible fluorescence change”. Further, the “Effect of Ch-L substrate on rate of Ca-L substrate processing” value in data set [4] is “reduces the rate”.
Turning to “Ac-His-Trp-Ser-Leu-N(DMNB)-Lys(Fl)-amide [Peptide 10]”, the “Quantum yield for the photolytic conversion of 10 to 5” value in data set [5] worked out at 0.08.
